From the array DNA melting data of Ke et al. (doi:10.1101/2024.01.08.574731) come the findings set out here.

A short description of series [1]: folding enthalpy; higher = less favourable; fluorescence melt of hairpins on a sequencing array, two-state fit. To be noted: sodium 0.088 M. The procedure, abridged: (§1)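 In 50 mM Na-HEPES pH 8.0 containing 25 mM NaCl, hairpins from the library on a sequenced MiSeq flow cell were imaged for Cy3 fluorescence at 2.5 °C steps up to 60 °C, with Cy3 and quencher oligos annealed. After normalisation to pre-quench Cy3 and to control constructs, two-state fits with bootstrapping gave melting temperature and folding enthalpy. Four replicates were combined by inverse-variance weighting, and fitted temperatures were shifted up by 9.35 °C to match UV melts.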

A short description of series [2]: melting temperature; fluorescence melt of hairpins on a sequencing array, two-state fit, raised by 9.35 °C to match UV melts. As to conditions: sodium 0.088 M. The procedure, abridged:
as §1

As to GTGATAGGAAACTATCGC (.(((((....))))).), the folding enthalpy in series [1] was -38.2 kcal/mol. Besides, the Tm in series [2] amounted to 46.3 °C.

Take GTGATCGAAAGATACAC ((((((....))).))): in series [1], the folding enthalpy was -22.1 kcal/mol. Moreover, the Tm in series [2] came to 35.8 °C.

Take GTGATCGAAAGATCAC ((((((....)))))): in series [1], the folding enthalpy is -37.1 kcal/mol. Besides, the Tm in series [2] was 67.4 °C.

For GTGATCGAAAGATCTCAC ((((((....)))..))), in series [1], the folding enthalpy is -11.4 kcal/mol. Besides, the Tm in series [2] turned out to be 39.1 °C.

Consider GTGATCGAAAGATTACAC ((((((....)))..))), for which, in series [1], the folding enthalpy is -20 kcal/mol. Further, the Tm in series [2] came out at 38.5 °C.

GTGATCGGAAACGATTGC (..((((....))))..): the folding enthalpy in series [1] is -22.1 kcal/mol. Moreover, the Tm in series [2] stood at 40.5 °C.

Regarding GTGATGGGAAACCATCGC (.(((((....))))).), the folding enthalpy in series [1] was -23.7 kcal/mol. The Tm in series [2] turned out to be 55.1 °C.

For the sequence GTGATGGGAAACCGTCAC ((((.((....)).)))), the folding enthalpy in series [1] was -50.2 kcal/mol. The Tm in series [2] is 52.9 °C.

As to GTGATTCGAAAGAAACAC (((.(((....))).))), the folding enthalpy in series [1] is -30 kcal/mol. In series [2], the Tm amounted to 46.5 °C.

For the sequence GTGATTGGAAACAATTAC ((.((((....)))).)), the folding enthalpy in series [1] was -32.3 kcal/mol. In addition, the Tm in series [2] was 37.5 °C.

Regarding GTGCACCGAAAGGTCAC (((.(((....)))))), the folding enthalpy in series [1] was -26.3 kcal/mol. In series [2], the Tm stood at 52.5 °C.

GTGCACGAAAGTGACCAC ((((((....)))..))): in series [1], the folding enthalpy is -12.7 kcal/mol. For the same sequence, the Tm in series [2] turned out to be 41.3 °C.

Turning to GTGCACGAAAGTGGACAC ((((((....)))..))), in series [1], the folding enthalpy is -15.2 kcal/mol. Also, the Tm in series [2] amounted to 52.6 °C.

Consider GTGCACGAAAGTGGCAC ((((((....))).))), for which the folding enthalpy in series [1] was -25.1 kcal/mol. The Tm in series [2] was 59.4 °C.

With GTGCACGAAAGTGTCCAC ((((((....)))..))), the folding enthalpy in series [1] is -10.8 kcal/mol. For the same sequence, the Tm in series [2] worked out at 34.8 °C.

GTGCACGCGAAAGCGCAC (((..(((....)))))): the folding enthalpy in series [1] is -15.4 kcal/mol. Also, in series [2], the Tm worked out at 56.3 °C.

On to GTGCACGGAAACGCACAC (((..((....))..))), for which the folding enthalpy in series [1] was -19.9 kcal/mol. The Tm in series [2] turned out to be 38.5 °C.

For GTGCAGCGAAAGCTTCAC (((.(((....))).))), the folding enthalpy in series [1] was -27.6 kcal/mol. Further, the Tm in series [2] stood at 51.6 °C.

Turning to GTGCATGGAAACATACAC (((.(((....))).))), the folding enthalpy in series [1] was -35 kcal/mol. In series [2], the Tm is 39.3 °C.

As for GTGCCATCGAAAGATCAC (((..(((....)))))), the folding enthalpy in series [1] was -5.32 kcal/mol. Also, in series [2], the Tm amounted to 38.4 °C.

For the sequence GTGCCCACGAAAGTGCAC (((..(((....)))))), in series [1], the folding enthalpy was -15.5 kcal/mol. Also, the Tm in series [2] worked out at 44.9 °C.

For GTGCCCGAAAGGGAACAC ((((((....)))..))), the folding enthalpy in series [1] is -15.2 kcal/mol. Besides, the Tm in series [2] was 52.5 °C.

GTGCCCGAAAGGGACCAC ((((((....)))..))): the folding enthalpy in series [1] was -11.3 kcal/mol. Moreover, the Tm in series [2] is 49.5 °C.

In the case of GTGCCGGGAAACCGGTGC (..((((....))))..), the folding enthalpy in series [1] is -19.4 kcal/mol. Further, in series [2], the Tm came out at 52.7 °C.

GTGCCTCGAAAGAGACAC (((.(((....))).))): the folding enthalpy in series [1] was -42.5 kcal/mol. Besides, in series [2], the Tm is 52.6 °C.

For the sequence GTGCCTCGAAAGAGCCAC (((.(((....))).))), the folding enthalpy in series [1] was -21 kcal/mol. Further, the Tm in series [2] worked out at 43.2 °C.

Take GTGCGAGAAATCGCAC ((((((....)))))): in series [1], the folding enthalpy was -28 kcal/mol. Besides, in series [2], the Tm was 68.2 °C.

As to GTGCGAGGAAACTCGTGC (..((((....))))..), the folding enthalpy in series [1] is -23.3 kcal/mol. The Tm in series [2] was 48.4 °C.

On to GTGCGAGGAAACTTGCGC (.((.((....)).)).), for which the folding enthalpy in series [1] is -18.1 kcal/mol. Further, in series [2], the Tm came out at 46 °C.

With GTGCGCGAAAGCGCCAC ((((((....))).))), in series [1], the folding enthalpy is -8.65 kcal/mol. Besides, the Tm in series [2] was 52.2 °C.

As for GTGCGCGAAAGCGGCCAC ((((((....)))..))), the folding enthalpy in series [1] is -11.5 kcal/mol. Besides, the Tm in series [2] came out at 45.9 °C.

Take GTGCGCGAAAGCGGGCAC ((((((....)))..))): the folding enthalpy in series [1] is -15.9 kcal/mol. For the same sequence, the Tm in series [2] came out at 60.7 °C.

As to GTGCGCGAAAGCGTACAC ((((((....)))..))), the folding enthalpy in series [1] is -11.9 kcal/mol. The Tm in series [2] was 60.5 °C.

On to GTGCGGCCGAAAGGCCAC (((..(((....)))))), for which, in series [1], the folding enthalpy was -10.1 kcal/mol. Further, the Tm in series [2] is 64.1 °C.

Turning to GTGCGGCGAAAGCCCCAC (((.(((....))).))), the folding enthalpy in series [1] is -23 kcal/mol. For the same sequence, the Tm in series [2] was found to be 47.6 °C.

Turning to GTGCGGGGAAACCTGCGC (.((.((....)).)).), in series [1], the folding enthalpy is -26.7 kcal/mol. Also, the Tm in series [2] amounted to 51.9 °C.

With GTGCGTCGAAAGACCCAC (((.(((....))).))), the folding enthalpy in series [1] is -26.2 kcal/mol. For the same sequence, in series [2], the Tm came to 45.8 °C.

On to GTGCGTGGAAACGTGCAC ((((..(....)..)))), for which the folding enthalpy in series [1] was -25.3 kcal/mol. Also, in series [2], the Tm came out at 50.8 °C.

As for GTGCTACGAAAGTACCAC (((.(((....))).))), the folding enthalpy in series [1] is -26 kcal/mol. Moreover, the Tm in series [2] was found to be 37.8 °C.

In the case of GTGCTAGGAAACTAGCAC (((((((....))))))), the folding enthalpy in series [1] is -49.4 kcal/mol. Moreover, the Tm in series [2] was found to be 65 °C.

Regarding GTGCTAGGAAACTAGTAC ((.((((....)))).)), the folding enthalpy in series [1] is -33.5 kcal/mol. Also, in series [2], the Tm turned out to be 44.9 °C.

For the sequence GTGCTAGGAAACTGGTAC ((.(.((....)).).)), the folding enthalpy in series [1] is -18.9 kcal/mol. In series [2], the Tm turned out to be 32.6 °C.

For GTGCTATCGAAAGATCAC (((..(((....)))))), the folding enthalpy in series [1] was -13 kcal/mol. Also, in series [2], the Tm is 30.6 °C.

Turning to GTGCTCCGAAAGGACCAC (((.(((....))).))), the folding enthalpy in series [1] was -27.5 kcal/mol. The Tm in series [2] came to 45 °C.

With GTGCTCGAAAGAGCCCAC ((((((....)))..))), in series [1], the folding enthalpy is -8.93 kcal/mol. Moreover, the Tm in series [2] is 35.8 °C.

Regarding GTGCTCGAAAGAGTACAC ((((((....)))..))), in series [1], the folding enthalpy is -14.3 kcal/mol. Also, the Tm in series [2] was 49.7 °C.

As for GTGCTCGGAAACGGGCAC ((((.((....)).)))), in series [1], the folding enthalpy is -47 kcal/mol. Also, the Tm in series [2] amounted to 61.4 °C.

Regarding GTGCTGGAAACAGCAC ((((((....)))))), the folding enthalpy in series [1] was -33.2 kcal/mol. The Tm in series [2] amounted to 67.6 °C.

Turning to GTGCTGGGAAACCAGTGC (..((((....))))..), the folding enthalpy in series [1] was -27.9 kcal/mol. In addition, in series [2], the Tm is 47.5 °C.

As for GTGCTTGGAAACAGGCAC ((((.((....)).)))), the folding enthalpy in series [1] is -41 kcal/mol. The Tm in series [2] stood at 53.4 °C.

GTGGAACGAAAGTTCAC (((.(((....)))))): the folding enthalpy in series [1] was -11.2 kcal/mol. Further, the Tm in series [2] is 44.9 °C.

GTGGAAGAAATTCCAC ((((((....)))))): the folding enthalpy in series [1] was -34.8 kcal/mol. The Tm in series [2] is 51.8 °C.

Regarding GTGGAAGGAAACTTCCAC (((((((....))))))), in series [1], the folding enthalpy is -42.7 kcal/mol. For the same sequence, the Tm in series [2] turned out to be 62 °C.

Consider GTGGAATCGAAAGATCAC (((..(((....)))))), for which, in series [1], the folding enthalpy was -19.2 kcal/mol. Also, in series [2], the Tm came out at 33.9 °C.

Turning to GTGGACCGAAAGGTACAC (((.(((....))).))), the folding enthalpy in series [1] was -30.4 kcal/mol. Further, the Tm in series [2] was determined as 67 °C.
